Results published in ChEMBL document CHEMBL1139282, “6-Bicycloaryl substituted (S)- and (R)-5,6-dihydro-2H-pyran-2-ones: asymmetric synthesis, and anti-proliferative properties” (Bioorg Med Chem, 2009).
pIC50: −log10 of the molar value.

Key:
Assay type in all cases: functional, cell-based
[1] = tested on: MCF7; assay: Cytotoxicity against human MCF7 cells after 48 hrs by MTT assay; conditions: MCF7, 48 h
In short: (§1)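 PC-3 kept in DMEM with 5% FBS, MCF-7 in RPMI-1640 with 15% FBS, both used at passages 10-20. Seeded at 1×10^4 cells/well, attached 24 h, then treated 48 h at 0.01-50 µM with final 1% DMSO, in triplicate. Wells PBS-washed, diluted MTT stock (1:10) added for 3.5 h, plates centrifuged before formazan read-out.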

[2] = tested on: PC-3; assay: Cytotoxicity against human PC3 cells after 48 hrs by MTT assay; conditions: PC-3, 48 h; in short: as §1
[3] = tested on: LNCaP; assay: Cytotoxicity against human LNCAP cells after 72 hrs by MTT assay
In short: (§2)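 ATCC-sourced lines grown at 37 °C, 5% CO2 in RPMI-1640 or DMEM with 5-10% FBS plus penicillin/streptomycin. Cells exposed to a range of doses for 72 h at 37 °C. MTT added, medium removed 4 h later, formazan dissolved in DMSO and read at 570-690 nm. IC50 from three independent assays, two wells each, via % viability.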

[4] = tested on: DU-145; assay: Cytotoxicity against human DU145 cells after 72 hrs by MTT assay; conditions: DU-145, 72 h; in short: as §2
[5] = tested on: PC-3; assay: Cytotoxicity against human PC3 cells after 72 hrs by MTT assay; conditions: PC-3, 72 h; in short: as §2
[6] = tested on: MCF7; assay: Cytotoxicity against human MCF7 cells after 72 hrs by MTT assay; conditions: MCF7, 72 h; in short: as §2

Structure (SMILES)	pIC50 [1]	pIC50 [2]	pIC50 [3]	pIC50 [4]	pIC50 [5]	pIC50 [6]
O=C1C=CC[C@H](c2ccnc3ccccc23)O1	4.49	5.01	–	–	–	–
C=CC[C@@H](OC(=O)C=C)c1ccc(C)c2ccccc12	4.48	4.35	–	–	–	–
C=CC[C@@H](OC(=O)C=C)c1cccc2ccccc12	< 4.30	4.64	–	–	–	–
C=CC[C@@H](OC(=O)C=C)c1cnc2ccccc2c1	4.54	4.79	–	–	–	–
O=C1C=CC[C@H](/C=C/c2ccccc2)O1 [GONIOTHALAMIN]	–	–	4.92	4.72	5.40	4.55
Cc1ccc2ccccc2c1[C@H]1CC=CC(=O)O1	5.59	6.89	–	–	–	–
O=C1C=CC[C@H](c2cccc(Oc3ccccc3)c2)O1	< 4.30	4.96	–	–	–	–
O=C1C=CC[C@H](c2ccc3ccccc3c2)O1	–	–	4.96	4.92	5.52	4.72
C=CC[C@@H](OC(=O)C=C)c1cccc(Oc2ccccc2)c1	< 4.30	< 4.30	–	–	–	–
Cc1ccc([C@H]2CC=CC(=O)O2)c2ccccc12	6.36	7.30	–	–	–	–
O=C1C=CC[C@H](c2cccc3ccccc23)O1	5.59	6.10	–	–	–	–
C=CC[C@@H](OC(=O)C=C)c1ccnc2ccccc12	4.88	4.82	–	–	–	–
O=C1C=CC[C@H](c2cnc3ccccc3c2)O1	5.49	5.60	–	–	–	–
C=CC[C@@H](OC(=O)C=C)c1c(C)ccc2ccccc12	4.98	5.06	–	–	–	–
O=C1C=CC[C@@H](c2ccc3ccccc3c2)O1	–	–	4.82	4.55	4.92	4.43
